Assay results reported in ChEMBL document CHEMBL4382295, “Enhanced Tumor Selectivity of 5-Fluorouracil Using a Reactive Oxygen Species-Activated Prodrug Approach” (ACS Med Chem Lett, 2019).
The source made the active and inactive calls. No cut-off for these calls is given here.

Tests used:
[1] = test system: NCI-H522; assay: Antiproliferative activity against human NCI-H522 cells assessed as growth inhibition at 50 uM after 48 hrs by sulforhodamine B assay relative to control; assay type: functional; conditions: NCI-H522, 48 h, read-out: GI
Summary of the method: (§1)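 NCI cell-line screen (protocol per DTP/NCI). Cells exposed to a single concentration of 50 μM for 48 h, then percent growth inhibition determined.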

[2] = test system: MDA-MB-435; assay: Antiproliferative activity against human MDA-MB-435 cells assessed as growth inhibition at 50 uM after 48 hrs by sulforhodamine B assay relative to control; assay type: functional; conditions: MDA-MB-435, 48 h, read-out: GI; summary of the method: as §1
[3] = test system: OVCAR-3; assay: Antiproliferative activity against human OVCAR3 cells assessed as growth inhibition at 50 uM after 48 hrs by sulforhodamine B assay relative to control; assay type: functional; conditions: OVCAR-3, 48 h, read-out: GI; summary of the method: as §1
[4] = test system: MCF7; assay: Antiproliferative activity against human MCF7 cells assessed as growth inhibition at 50 uM after 48 hrs by sulforhodamine B assay relative to control; assay type: functional; conditions: MCF7, 48 h, read-out: GI; summary of the method: as §1
[5] = test system: MDA-MB-468; assay: Antiproliferative activity against human MDA-MB-468 cells assessed as growth inhibition at 50 uM after 48 hrs by sulforhodamine B assay relative to control; assay type: functional; conditions: MDA-MB-468, 48 h, read-out: GI; summary of the method: as §1
[6] = test system: MCF7; assay: Induction of DNA damage in human MCF7 cells assessed as increase in gammaH2AX level after 48 hrs by DAPI staining based immunofluorescence assay; assay type: functional, cell-based
Summary of the method: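 MCF7 cells treated 48 h at the indicated concentrations. γH2AX formation, a marker of DNA double-strand breaks, visualized by immunofluorescence.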

[7] = test system: MCF7; assay: Antiproliferative activity against human MCF7 cells assessed as reduction in cell viability at 1 to 100 uM after 48 to 72 hrs by CCK8 assay; assay type: functional, cell-based
Summary of the method: (§2)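 Breast cancer MCF7 cells and normal MEC1 cells treated at a range of concentrations, concentrations up to 100 μM. Cell viability then measured. Mean ± SD, n = 4.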

[8] = Cytotoxicity against human MEC1 cells assessed as cell viability at 1 to 100 uM after 48 to 72 hrs by CCK8 assay relative to control; assay type: cell-based; conditions: read-out: Activity; summary of the method: as §2
[9] = test system: MCF7; assay: Induction of apoptosis in human MCF7 cells assessed as increase in cleaved PARP1 level up to 100 uM after 48 hrs by Western blot analysis; assay type: functional, cell-based
Summary of the method: (§3)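 MCF7 cells treated 48 h at the indicated concentrations, with vehicle-treated cells as control. Lysates immunoblotted for PARP1 and caspase 3 and their cleaved forms (CL-PARP1, CL-caspase 3).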

[10] = test system: MCF7; assay: Induction of apoptosis in human MCF7 cells assessed as increase in cleaved caspase-3 level up to 100 uM after 48 hrs by Western blot analysis; assay type: functional, cell-based; summary of the method: as §3
[11] = Acute toxicity in C57BL/6J mouse assessed as death at 100 mg/kg, ip administered every other day for 15 days measured during compound dosing; assay type: organism-based; conditions: in vivo, 360 h
Summary of the method: (§4)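 Wild-type male C57BL/6 mice, randomized into three groups of seven (21 total): vehicle (5% DMSO and 15% polyethylene glycol in saline) or 100 mg/kg test article. Dosed ip every other day for 15 days. Survival, body weight, eating, drinking and activity were recorded throughout treatment.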

[12] = Acute toxicity in C57BL/6J mouse assessed as abnormality in eating at 100 mg/kg, ip administered every other day for 15 days measured during compound dosing; assay type: organism-based; conditions: in vivo, 360 h; summary of the method: as §4
[13] = Acute toxicity in C57BL/6J mouse assessed as abnormality in drinking at 100 mg/kg, ip administered every other day for 15 days measured during compound dosing; assay type: organism-based; conditions: in vivo, 360 h; summary of the method: as §4
[14] = Acute toxicity in C57BL/6J mouse assessed as effect on normal activity at 100 mg/kg, ip administered every other day for 15 days measured during compound dosing; assay type: organism-based; conditions: in vivo, 360 h; summary of the method: as §4
[15] = Acute toxicity in C57BL/6J mouse assessed as decrease in body weight at 100 mg/kg, ip administered every other day for 15 days measured during compound dosing; assay type: organism-based; conditions: in vivo, 360 h; summary of the method: as §4
[16] = test system: MCF7; assay: Antiproliferative activity against human MCF7 cells assessed as reduction in cell viability at 50 to 100 uM after 48 hrs in presence of ROS scavenger NAC by MTT assay
[17] = Acute toxicity in C57BL/6J mouse assessed as death at 100 mg/kg, ip administered every other day for 12 days; assay type: organism-based; conditions: in vivo, 288 h
[18] = Acute toxicity in C57BL/6J mouse assessed as decrease in body weight at 100 mg/kg, ip administered every other day for 12 days; assay type: organism-based; conditions: in vivo, 288 h

Row | SMILES | inhibition of growth at 50 µM [1] [%] | inhibition of growth at 50 µM [2] [%] | inhibition of growth at 50 µM [3] [%] | inhibition of growth at 50 µM [4] [%] | inhibition of growth at 50 µM [5] [%] | Activity [6] | Activity [7] | viability at up to 100 µM [8] [%] | Activity [9] | Activity [10] | Activity [11] | Activity [12] | Activity [13] | Activity [14] | Activity [15] | Activity [16] | Activity [17] | Activity [18]
1 | CC1(C)OB(c2ccc(Cn3cc(F)c(=O)[nH]c3=O)cc2)OC1(C)C | 90 | 96 | 95 | 81 | 87 | Active | Active | > 95 | Active | Active | Non-Toxic | Non-Toxic | Non-Toxic | Non-Toxic | Non-Toxic | inactive |  | 
2 | O=c1[nH]c(=O)n(Cc2ccc(B(O)O)cc2)cc1F | 44 | 65 | 30 | 33 | 22 | Active | Active | > 95 | Active | Active |  |  |  |  |  | inactive |  | 
3 | O=c1[nH]cc(F)c(=O)[nH]1 [FLUOROURACIL] |  |  |  |  |  | Active | Active |  | Active | Active |  |  |  |  |  |  | Toxic | Toxic
4 | O=c1[nH]c(=O)n(Cc2ccccc2)cc1F |  |  |  |  |  |  | inactive |  |  |  |  |  |  |  |  |  |  | 
